High-throughput results (PubChem BioAssay)
An excerpt weighted towards active compounds, which were near 2.1% of everything screened.
ASAP1 inh: ASAP1 ArfGAP inhibition; Q9ULH1; ASAP1-stimulated ARF1 GTP hydrolysis, GDP FP detection; inhibition, % at 16.5 µM; 360,000 compounds, 0.19% hits; AID 624377; in the data active = inhibition above about 25%;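 also: 0% = vehicle with enzyme and substrate and 100% = no enzyme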
Target sequence (Q9ULH1 325-724 limits assumed): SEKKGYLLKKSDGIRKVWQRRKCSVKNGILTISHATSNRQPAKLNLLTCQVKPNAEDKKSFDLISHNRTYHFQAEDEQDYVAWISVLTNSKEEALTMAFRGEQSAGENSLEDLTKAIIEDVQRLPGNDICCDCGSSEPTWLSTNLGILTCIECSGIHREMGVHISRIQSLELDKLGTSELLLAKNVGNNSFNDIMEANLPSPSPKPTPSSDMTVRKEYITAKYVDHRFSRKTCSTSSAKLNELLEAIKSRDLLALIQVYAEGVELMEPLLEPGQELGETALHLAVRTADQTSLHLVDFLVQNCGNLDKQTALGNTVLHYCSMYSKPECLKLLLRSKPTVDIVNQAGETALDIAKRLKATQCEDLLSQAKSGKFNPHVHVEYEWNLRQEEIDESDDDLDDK
APOBEC3A inh: human APOBEC3A DNA deaminase inhibition; P31941; recombinant A3A, FAM/TAMRA ssDNA deamination fluorescence; inhibition, % at 20 µM; 330,000 compounds, 0.41% hits;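 active = at least 40% inhibition at 20 µM here, with at most 30% in a related deaminase screen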;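 also: plate controls were A3A with DMSO for no effect and wells lacking A3A enzyme for full effect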
Target sequence (P31941 whole entry, looked up): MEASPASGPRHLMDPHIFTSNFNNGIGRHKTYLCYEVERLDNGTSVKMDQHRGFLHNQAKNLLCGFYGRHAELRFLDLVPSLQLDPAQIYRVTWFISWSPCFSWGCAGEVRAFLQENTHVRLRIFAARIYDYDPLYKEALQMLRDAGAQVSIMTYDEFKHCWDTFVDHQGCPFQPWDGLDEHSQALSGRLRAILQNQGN
SUMO Mot1 rescue: blocks SUMOylation pathway, rescuing yeast Mot1-301 growth; AID 2716; 320,000 compounds, 1% hits; S. cerevisiae Mot1-301 growth rescue, ATP luminescence, 38.5C; percent above DMSO median, 100 means doubled; growth rescue, % at 18.8 µM;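 active = every valid replicate shows activation above 250% relative to neutral control wells; inactive = the rest, any valid replicate at or below 250%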;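 also: OY570 slx delta 5 strain wells were the positive control but not used for scaling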
ARFGAP1 inhibitor: rat ARFGAP1 inhibition. Q62848. Arfgap1-stimulated ARF1 GTP hydrolysis, GDP FP detection. inhibition, % at 16.5 µM. 360,000 compounds, 0.26% hits;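 active = inhibition above a per-plate limit, mean inhibition of low control wells plus 3 SD, cut at about 25% in these data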;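 also: 0% = DMSO wells with enzyme and 100% = wells lacking Arfgap1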
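Replicates: Single well per compound | Assay system: Truncated rat Arfgap1 GAP domain | Control set: No-Arfgap1 wells (100%) versus DMSO full-reaction wells (0%) | Times: Enzyme reaction 120 min at 25 °C after 20 min preincubation | Reagent: Human ARF1(Δ1-17)-GTP substrate | Measured by: Tracer-displacement fluorescence polarization with EDTA stop, 620/688 nm | Measure: Percent inhibition of Arfgap1-stimulated GTP hydrolysis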
C2C12 statin: protects C2C12 myotubes from simvastatin toxicity; ATP luminescence, 48 h; scaled: DMSO 0, geranylgeraniol control 100; rescue of ATP level, % at 7.49 µM; 330,000 compounds, 0.78% hits; AID 602340;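 active = mean ATP rescue above about 67%, or every replicate alone reaching that limit, limit read from the data, passing the limit was not always enough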;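 also: myotubes were challenged with 10 µM simvastatin during compound exposure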
APOBEC3G inh: blocks human APOBEC3G single-stranded DNA deamination; Q9HC16; recombinant A3G, ssDNA deamination FAM/TAMRA fluorescence; inhibition, % at 20 µM; 330,000 compounds, 0.28% hits;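 active = inhibition of at least 40% at 20 µM, with no more than 30% in the related APOBEC3A deaminase screen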;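 also: plate controls were DMSO wells with A3G for no effect and wells lacking A3G enzyme for full effect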
Yeast Mot1 SUMO: inhibits SUMO pathway, affecting Mot1-301 yeast growth | AID 493004 | 2,300 tested, under 10 active | S. cerevisiae Mot1-301 galactose growth, ATP luminescence, 24 h; -100 = growth of slx-deleted rescue strain | growth activity, percent, % at 42 µM | shares compounds with SUMO Mot1 rescue;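 active = Signal drops as the depositor expects, and the fitted half-maximal dose is no more than ten times the top valid tested dose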;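 also: more negative values mean stronger growth rescue toward the control strain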
Active calls of the source: *; / = not tested or not shown; + = active, no number.

SMILES	ASAP1 inh	APOBEC3A inh	SUMO Mot1 rescue	ARFGAP1 inhibitor	C2C12 statin	APOBEC3G inh	Yeast Mot1 SUMO
O=C(CCl)N(Cc1cc(=O)[nH]c2ccccc12)c1ccccc1	11	-1	491*	1	/	-7	0
O=C(Nc1ccc(F)cc1)N[C@@H]1C=C[C@H](CC(=O)N2CCCCC2)O[C@@H]1CO	/	/	/	/	10	/	/
CCOC(=O)CSc1cc(C)nc2ccc(OC)cc12	-12	2	476*	8	/	-3	0
CCOc1ccc(/C=N/NS(=O)(=O)c2ccc(C)cc2)cc1OC	-7	-4	+	-11	30	-7	2
COc1cc(C)c(Cl)c(C)c1S(=O)(=O)NCc1ccc2c(c1)OCO2	1	-1	384*	-7	-27	-2	-1
CCn1cc(CCCC(=O)NCc2ccccc2OC)c2ccccc21	-4	-3	888*	4	-26	-2	0
O=C(C[C@H]1CC[C@H](NC(=O)NC2CCCC2)[C@H](CO)O1)NCc1ccc(F)cc1	/	/	/	/	-5	/	/
CNC[C@H]1Oc2ccc(NS(C)(=O)=O)cc2CC(=O)N([C@H](C)CO)C[C@@H]1C	/	/	/	/	-10	/	/
O=C(Nc1ccc(Nc2ccncc2)cc1)c1ccc([N+](=O)[O-])cc1	17	-1	20	-14	-6	-8	/
COc1ccc(-c2cnc3c(c2)C(=O)N([C@@H](C)CO)C[C@H](C)[C@H](CN(C)C(=O)C2CC2)O3)cc1	/	/	/	/	13	/	/
CSc1ccc(CN2CCN(S(=O)(=O)Cc3ccccc3)CC2)cc1	1	1	379*	-2	-3	-1	-1
Cc1ccc(NC(=O)C(CC(C)C)NC(=O)C2CCC(C)CC2)nc1 (stereo not given)	-1	-4	634*	5	-4	-4	0
CC(C)[N+]1(C)[C@@H]2CC[C@@H]1CC(OC(=O)C(CO)c1ccccc1)C2 (stereo not given in full)	1	-3	371*	8	-4	-7	0
CN(C)C(=O)C[C@@H]1C[C@H]2c3cc(NC(=O)Nc4ccc(C(F)(F)F)cc4)ccc3O[C@H]2[C@@H](CO)O1	/	/	/	/	-10	/	/
COc1ccc(NC(=O)c2ccccc2NC(=O)NC2CCCCC2)cc1	-10	11	522*	-5	1	0	0
COCCN(C(=O)COC(=O)CSc1ccc(Cl)cc1)c1c(N)n(Cc2ccccc2)c(=O)[nH]c1=O	6	-3	-7	6	/	-8	/
CCOC(=O)c1cc(C#N)c(Oc2ccccc2OC)nc1-c1ccccc1	3	-1	+	-3	12	-5	0
Cc1noc(C)c1NC(=O)Nc1ccc2c(c1)C(=O)N([C@H](C)CO)C[C@@H](C)[C@H](CN(C)C(=O)Nc1ccc(F)cc1)OCCCC[C@@H](C)O2	/	/	/	/	2	/	/
CO[C@H]1CN(C)C(=O)c2ccc(NC(=O)c3ccc(F)cc3)cc2OC[C@H](C)N(C(=O)CN(C)C)C[C@H]1C	/	/	/	/	-9	/	/
Cc1cccn2c(=O)c3cc(C(=O)NCc4cccnc4)c(=N)n(C(C)C)c3nc12	3	0	759*	3	-3	-4	0
COCC(=O)Nc1ccc2c(c1)C(=O)N(C)C[C@@H](OC)[C@H](C)CN(Cc1ccccc1C(=O)O)[C@H](C)CO2	/	/	/	/	3	/	/
COC(=O)[C@H]1[C@H](CO)[C@H]2Cn3c(ccc(-c4cccc(F)c4)c3=O)[C@H]2N1C(C)=O	/	/	/	/	5	/	/
C[C@H](CO)N1C[C@H](C)[C@@H](CN(C)Cc2ccc(C(F)(F)F)cc2)OCc2cn(nn2)CCCC1=O	/	/	/	/	20	/	/
Cc1ccccc1NC(=O)CSc1nnc(NC(=O)C2CC2)s1	13	1	-3	9	6	-3	/
CN(C)C(=O)CSc1nc2cc(S(=O)(=O)N3CCOCC3)ccc2o1	-5	-1	-15	13	14	23	/
SMILES	ASAP1 inh	APOBEC3A inh	SUMO Mot1 rescue	ARFGAP1 inhibitor	C2C12 statin	APOBEC3G inh	Yeast Mot1 SUMO
CN(C)S(=O)(=O)c1cccc(NC(=O)C(c2ccccc2)c2ccccc2)c1	-3	-2	404*	-6	-29	-11	0
O=C(NNC(=O)c1ccccc1F)c1ccco1	1	-4	2	1	12	-10	/
Cc1ccc(N/N=C2/CCCNC2=O)cc1	2	-1	528*	-6	8	0	0
C[C@@H]1CN([C@@H](C)CO)C(=O)c2cccc(NS(=O)(=O)c3ccccc3)c2O[C@@H]1CN(C)S(C)(=O)=O	/	/	/	/	21	/	/
CC1CCN(CCCCOc2cccc(C(C)C)c2)CC1	2	-3	408*	-4	3	-5	-1
Cc1cnc(C(=O)OCC(=O)Nc2ccc(C)c(S(=O)(=O)N(C)C)c2)cn1	10	-3	669*	-1	/	-1	1
O=S(=O)(Cc1ccccc1)N1CCN(c2ncccn2)CC1	-11	1	399*	-3	-7	-4	0
Cc1ccc(OCC(=O)Oc2cccc(C)c2C)cc1	-9	0	19	10	19	-4	/
O=C(OC1CCN(c2ncc(C(F)(F)F)cc2Cl)CC1)c1ccc(Cl)cc1	-7	0	-9	-6	5	-6	/
Cc1cc(C(=O)OCC(=O)Nc2cccc(S(N)(=O)=O)c2)c2ccccc2n1	3	-2	647*	-10	/	-7	0
Cc1cccc(N=C2C(=O)Nc3c(Cl)cccc32)c1	5	-3	562*	1	12	0	0
CCc1ccc(NC(=S)N(Cc2cccc(Br)c2)CC2CCC(C(=O)O)CC2)cc1 (stereo not given)	4	-5	592*	-7	/	-16	-1
C[C@@H]1CN([C@@H](C)CO)C(=O)c2cc(NC(=O)C3CCCCC3)ccc2O[C@@H]1CN(C)S(C)(=O)=O	/	/	/	/	-4	/	/
C[C@@H]1CN([C@@H](C)CO)C(=O)c2cc(C#CC3CC3)cnc2O[C@@H]1CN(C)S(C)(=O)=O	/	/	/	/	30	/	/
FC(F)(F)c1nnc(-c2ccccc2)nc1Oc1ccc(Cl)cc1Cl	-1	-6	739*	-2	-17	-8	0
CCn1c(C)[n+](CC)c2ccc(S(=O)(=O)N(C)C)cc21	-6	85	0	-12	-3	36	/
Cc1cc(NC(=O)c2ccccc2F)n(C(C)(C)C)n1	-12	-3	+	0	/	4	0
COc1cc2c(cc1OC)CN(C(=O)Cc1c(F)cccc1Cl)CC2	7	-1	475*	-1	16	-12	1
CN1CCN(CCCNC(=O)C2CC(=O)N(C3CCCCC3)C2)CC1 (stereo not given)	-4	-5	62	-8	2	-6	/
CCOC(=O)c1c(CN2CCCCC2)n(C)c2cc(Br)c(O)c(CN(C)C)c12	/	-4	472*	/	-12	-10	0
O=C(N/N=C/c1cccc([N+](=O)[O-])c1)c1ccc(Br)cc1	22	0	/	10	/	1	/
